In ChEMBL document CHEMBL1148429, “Penicillin-derived inhibitors that simultaneously target both metallo- and serine-beta-lactamases” (Bioorg Med Chem Lett, 2004):
pIC50: −log10 of the molar value. ≈ marks a conversion by molar mass, not a printed value.

Experiments:
[1] = test system: Pseudomonas aeruginosa; experiment: Synergistic activity against SPM-1 beta lactamase produced by Pseudomonas aeruginosa in presence of piperacillin (1:1); R = Resistant
[2] = test system: Pseudomonas aeruginosa; experiment: Synergistic activity against SPM-1 beta lactamase produced by Pseudomonas aeruginosa in presence of piperacillin (1:1) and compound 5c; S = susceptible
[3] = test system: Pseudomonas aeruginosa; experiment: Synergistic activity against VIM-7 beta lactamase produced by Pseudomonas aeruginosa presence of piperacillin (1:1); R = Resistant
[4] = test system: Pseudomonas aeruginosa; experiment: Synergistic activity against VIM-1 beta lactamase produced by Pseudomonas aeruginosa presence of piperacillin (1:1) and compound 5c; S = susceptible
[5] = test system: Escherichia coli; experiment: Synergic activity against IMP-1 beta lactamase produced by Escherichia coli in presence of piperacillin (1:1); R = Resistant; format: functional
[6] = test system: Pseudomonas aeruginosa; experiment: Synergistic activity against VIM-7 beta lactamase produced by Pseudomonas aeruginosa presence of piperacillin (1:1) and compound 5c; R = Resistant
[7] = test system: Escherichia coli; experiment: Synergic activity against IMP-1 beta lactamase produced by Escherichia coli in presence of piperacillin (1:1) and compound 5c; S = susceptible; format: functional
Procedure, shortened: (§1)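 Synergy with piperacillin against metallo-β-lactamase-producing strains (IMP-1; SPM-1, VIM-1 or VIM-7 carriers). The initial screen used […] at a 1:1 antibiotic:inhibitor ratio. Inhibitor was tested with tazobactam or DVR-II-183 added as a serine β-lactamase inhibitor, or without one.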

[8] = test system: Pseudomonas aeruginosa; experiment: Synergistic activity against VIM-1 beta lactamase produced by Pseudomonas aeruginosa presence of piperacillin (1:1); R = Resistant
[9] = test system: Escherichia coli; experiment: Synergic activity against IMP-1 beta lactamase produced by Escherichia coli in presence of Piperacillin and Tazobactam; S = susceptible; format: functional
Procedure, shortened: as §1

[10] = molecular target: Beta-lactamase TEM (Escherichia coli) (UniProt P62593); experiment: Beta-Lactamase inhibitory activity against representative class A (TEM-1) serine enzyme from Escherichia coli ATCC 35218 in presence of Piperacillin
Chain of Beta-lactamase TEM (Escherichia coli) (P62593 whole entry): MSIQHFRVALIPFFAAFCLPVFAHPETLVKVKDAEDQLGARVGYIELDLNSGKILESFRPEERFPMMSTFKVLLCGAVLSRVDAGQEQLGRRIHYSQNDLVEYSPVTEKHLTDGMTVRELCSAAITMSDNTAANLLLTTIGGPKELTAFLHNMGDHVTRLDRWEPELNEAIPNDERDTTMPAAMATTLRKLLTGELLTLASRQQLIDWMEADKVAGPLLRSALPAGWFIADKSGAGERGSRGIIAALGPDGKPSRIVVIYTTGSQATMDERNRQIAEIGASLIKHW
Procedure, shortened: (§2)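 MIC of piperacillin against β-lactamase-producing strains, with the piperacillin concentration varied and the inhibitor held constant at […].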

[11] = test system: Pseudomonas aeruginosa; experiment: Synergistic activity against VIM-7 beta lactamase produced by Pseudomonas aeruginosa in presence of Piperacillin and Tazobactam; R = Resistant
[12] = test system: Staphylococcus aureus; experiment: Antibacterial activity was determined against the Staphylococcus aureus ATCC 29213 in presence of Piperacillin; format: functional
Procedure, shortened: as §2

[13] = test system: Pseudomonas aeruginosa; experiment: Synergistic activity against SPM-1 beta lactamase produced by Pseudomonas aeruginosa in presence of Piperacillin and Tazobactam; R = Resistant
[14] = molecular target: T1, Metallo-beta-lactamase type 2 (Bacillus cereus, UniProt P14488); experiment: Inhibition of class B (BCII) metallo-beta-lactamase representative enzyme
T1 sequence (P14488 whole entry): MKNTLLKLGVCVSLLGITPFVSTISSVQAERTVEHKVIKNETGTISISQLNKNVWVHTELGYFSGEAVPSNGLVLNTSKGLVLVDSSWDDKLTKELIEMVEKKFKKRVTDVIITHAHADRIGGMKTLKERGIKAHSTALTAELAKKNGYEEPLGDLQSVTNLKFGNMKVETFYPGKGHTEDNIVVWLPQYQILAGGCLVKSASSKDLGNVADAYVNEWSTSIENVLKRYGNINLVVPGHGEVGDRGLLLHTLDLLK
Procedure, shortened: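 BCII metallo-β-lactamase assay: inhibitor and enzyme incubated together for 4 min in 970 µL, then concentrated nitrocefin added to 1 mL final volume. IC50 determined from nitrocefin hydrolysis.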

[15] = molecular target: Beta-lactamase (Escherichia coli K-12) (UniProt P00811)
Chain of Beta-lactamase (Escherichia coli K-12) (P00811 whole entry): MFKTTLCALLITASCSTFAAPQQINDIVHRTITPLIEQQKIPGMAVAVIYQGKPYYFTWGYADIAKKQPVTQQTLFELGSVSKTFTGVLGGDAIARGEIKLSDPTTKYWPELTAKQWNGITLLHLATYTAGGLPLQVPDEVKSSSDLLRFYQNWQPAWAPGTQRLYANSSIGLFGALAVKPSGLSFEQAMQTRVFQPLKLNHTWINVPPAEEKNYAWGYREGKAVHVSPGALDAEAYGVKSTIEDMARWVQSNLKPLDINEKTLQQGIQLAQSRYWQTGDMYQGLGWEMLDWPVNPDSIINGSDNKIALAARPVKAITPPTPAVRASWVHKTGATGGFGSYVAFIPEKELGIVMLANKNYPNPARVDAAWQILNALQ

[16] = test system: Pseudomonas aeruginosa; experiment: Synergistic activity against VIM-1 beta lactamase produced by Pseudomonas aeruginosa in presence of Piperacillin and Tazobactam; R = Resistant
[17] = molecular target: Beta-lactamase L1 (Stenotrophomonas maltophilia, UniProt P52700); experiment: Beta-Lactamase Inhibition of metallo-beta-lactamase representative class B (L1) enzyme
Chain of Beta-lactamase L1 (P52700 whole entry): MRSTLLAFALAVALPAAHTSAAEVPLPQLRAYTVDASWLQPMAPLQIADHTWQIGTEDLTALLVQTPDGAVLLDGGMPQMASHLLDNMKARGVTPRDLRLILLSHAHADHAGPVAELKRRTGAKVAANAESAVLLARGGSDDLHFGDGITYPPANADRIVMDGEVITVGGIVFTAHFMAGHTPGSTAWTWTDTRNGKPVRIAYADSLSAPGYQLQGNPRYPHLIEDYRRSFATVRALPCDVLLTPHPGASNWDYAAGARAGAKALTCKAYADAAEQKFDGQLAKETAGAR
Procedure, shortened: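 For the metallo enzyme, inhibitor and enzyme were preincubated for 4 min. Concentrated nitrocefin was then added to give the final assay volume, and IC50 was determined.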

[18] = molecular target: Beta-lactamase TEM (Escherichia coli, UniProt P62593); experiment: Beta-Lactamase inhibitory activity against representative class A (TEM-1) serine enzyme
Chain of Beta-lactamase TEM (P62593 whole entry): as the sequence (P62593 whole entry) above
Procedure, shortened: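 Serine β-lactamase assay: inhibitor preincubated with enzyme for 4 min in 100 µL, then an aliquot transferred into dilute nitrocefin substrate (1 mL final). IC50 is expressed as the inhibitor concentration in the 100 µL incubation, from multiple experiments.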

[19] = Synergic activity of compound was determined against IMP-1 beta lactamase produced by Escherichia coli; format: functional
Procedure, shortened: as §1

[20] = Synergistic activity of compound was determined against VIM-7 beta lactamase produced by Pseudomonas aeruginosa
[21] = Synergistic activity of compound was determined against […]; format: functional, plasmodium aeruginosa; details: Pseudomonas aeruginosa
Procedure, shortened: as §1

[22] = Synergistic activity of compound was determined against SPM-1 beta lactamase produced by Pseudomonas aeruginosa
[23] = test system: Staphylococcus aureus; experiment: Antibacterial activity was determined against the Staphylococcus aureus ATCC 29213; format: functional
[24] = molecular target: Beta-lactamase TEM (Escherichia coli) (UniProt P62593); experiment: Beta-Lactamase inhibitory activity against represent active class A (TEM-1) serine enzyme from Escherichia coli ATCC 35218
[25] = Synergistic activity against SPM-1 beta lactamase produced by Pseudomonas aeruginosa in presence of Piperacillin
[26] = Synergistic activity against VIM-1 beta lactamase produced by Pseudomonas aeruginosa in presence of Piperacillin
[27] = Synergistic activity against VIM-7 beta lactamase produced by Escherichia coli in presence of Piperacillin; format: functional, plasmodium aeruginosa; details: Pseudomonas aeruginosa
[28] = test system: Pseudomonas aeruginosa; experiment: Synergistic activity against VIM-7 beta lactamase produced by Pseudomonas aeruginosa in presence of Piperacillin; R = Resistant
[29] = Synergic activity against IMP-1 beta lactamase produced by Escherichia coli was determined in presence of Piperacillin; format: functional
[30] = test system: Pseudomonas aeruginosa; experiment: Synergistic activity against VIM-1 beta lactamase produced by Pseudomonas aeruginosa in presence of Piperacillin; R = Resistant
[31] = Synergic activity against IMP-1 beta lactamase produced by Escherichia coli in presence of Piperacillin and DVRII183; format: functional
Procedure, shortened: as §1

[32] = Synergistic activity against VIM-7 beta lactamase produced by Escherichia coli in presence of Piperacillin and DVRII183; format: functional, plasmodium aeruginosa; details: Pseudomonas aeruginosa
Procedure, shortened: as §1

[33] = Synergistic activity against SPM-1 beta lactamase produced by Pseudomonas aeruginosa in presence of Piperacillin and DVRII183
[34] = Synergistic activity against VIM-1 beta lactamase produced by Escherichia coli in presence of Piperacillin and Tazobactam; format: functional, plasmodium aeruginosa; details: Pseudomonas aeruginosa
Procedure, shortened: as §1

[35] = test system: Pseudomonas aeruginosa; experiment: Synergistic activity against VIM-7 beta lactamase produced by Pseudomonas aeruginosa in presence of Piperacillin and compound 48; R = Resistant
[36] = Synergic activity against IMP-1 beta lactamase produced by Escherichia coli in presence of Piperacillin; format: functional
Procedure, shortened: as §1

[37] = test system: Pseudomonas aeruginosa; experiment: Synergistic activity against SPM-1 beta lactamase produced by Pseudomonas aeruginosa in presence of Piperacillin and compound 48; S = susceptible
[38] = test system: Escherichia coli; experiment: Synergic activity against IMP-1 beta lactamase producing Escherichia coli in presence of Piperacillin and compound 48; S = susceptible; format: functional
Procedure, shortened: as §1

[39] = test system: Pseudomonas aeruginosa; experiment: Synergistic activity against VIM-1 beta lactamase produced by Pseudomonas aeruginosa in presence of Piperacillin and compound 48; S = susceptible
[40] = Synergistic activity against VIM-1 beta lactamase produced by Pseudomonas aeruginosa in presence of Piperacillin and DVRII183
[41] = test system: Pseudomonas aeruginosa; experiment: Synergistic activity against SPM-1 beta lactamase produced by Pseudomonas aeruginosa in presence of Piperacillin and Tazobactam; S = susceptible
[42] = Synergistic activity against VIM-7 beta lactamase produced by Escherichia coli in presence of Piperacillin and Tazobactam; format: functional, plasmodium aeruginosa; details: Pseudomonas aeruginosa
Procedure, shortened: as §1

[43] = test system: Pseudomonas aeruginosa; experiment: Synergistic activity against SPM-1 beta lactamase produced by Pseudomonas aeruginosa in presence of Piperacillin; S = susceptible
[44] = test system: Escherichia coli; experiment: Synergic activity against IMP-1 beta lactamase produced by Escherichia coli in presence of Piperacillin; S = susceptible; format: functional
Procedure, shortened: as §1

[45] = Synergic activity against IMP-1 beta lactamase produced by Escherichia coli in presence of Piperacillin and Tazobactam; format: functional
Procedure, shortened: as §1

[46] = Synergistic activity against SPM-1 beta lactamase produced by Pseudomonas aeruginosa in presence of Piperacillin and Tazobactam

For `C[C@@]1(COC(=O)Cc2ccc(O)c(O)c2)S[C@@H]2/C(=C\c3ccccn3)C(=O)N2[C@H]1C(=O)O`, the Activity [1] was “Resistant”, the Activity [2] was “Susceptible” and the Activity [3] was “Resistant”. For the same molecule, the Activity [4] was “Susceptible”, the Activity [5] was “Resistant” and the Activity [6] was “Resistant”. The Activity [7] was “Susceptible” and the Activity [8] was “Resistant”.
For `CC1(C)[C@H](C(=O)O)N2C(=O)[C@H](CS)[C@H]2S1(=O)=O`, the Activity [9] was “Susceptible”, the MIC [10] was 32 µg/mL and the Activity [11] was “Resistant”. The MIC [12] was 4 µg/mL, the Activity [13] was “Resistant” and the pIC50 [14] was 4.92. For the same molecule, the MIC [15] was 0.5 µg/mL (≈ 1.79 µM), the Activity [16] was “Resistant” and the pIC50 [17] was 6.52.
Work on `CC1(C)S[C@@H]2[C@H](S)C(=O)N2[C@H]1C(=O)O` yielded a pIC50 [18] of under 3.00, an MIC [10] of over 128 µg/mL and an MIC [12] of 8 µg/mL. For the same molecule, the pIC50 [14] was 4.75, the MIC [15] was 2 µg/mL (≈ 8.57 µM) and the pIC50 [17] was 4.38.
With `O=C(O)c1cccc(C(=O)O)n1` [DIPICOLINIC ACID] the pIC50 [14] was 4.66 and the pIC50 [17] was 5.11.
`CCN1CCN(C(=O)N[C@@H](C(=O)N[C@@H]2C(=O)N3[C@@H]2SC(C)(C)[C@@H]3C(=O)O)c2ccccc2)C(=O)C1=O` [PIPERACILLIN] gave an MIC [19] of over 128 µg/mL, an MIC [20] of over 128 µg/mL and an MIC [21] of over 128 µg/mL. The MIC [22] was over 128 µg/mL, the MIC [23] was 8 µg/mL (≈ 15.5 µM) and the MIC [24] was over 128 µg/mL.
In the case of `CC1(C)[C@H](C(=O)O)N2C(=O)[C@H](S)[C@H]2S1(=O)=O`, the pIC50 [18] was 4.16, the MIC [10] was over 128 µg/mL and the MIC [12] was 8 µg/mL. It also gave a pIC50 [14] of 3.97, an MIC [15] of 2 µg/mL (≈ 7.54 µM) and a pIC50 [17] of 5.12.
Work on `C[C@]1(Cn2ccnn2)[C@H](C(=O)[O-])N2C(=O)C[C@H]2S1(=O)=O.[Na+]` [TAZOBACTAM SODIUM] yielded an MIC [25] of over 128 µg/mL, an MIC [10] of 1 µg/mL and an MIC [26] of over 128 µg/mL. It also gave an MIC [27] of over 128 µg/mL, an MIC [12] of 1 µg/mL and a pIC50 [14] of under 3.70. For the same molecule, the MIC [15] was 0.5 µg/mL, the Activity [28] was “Resistant” and the MIC [29] was over 128 µg/mL. For the same molecule, the Activity [30] was “Resistant” and the pIC50 [17] was under 3.70.
For `CC1(C)[C@H](C(=O)O)N2C(=O)[C@@H](CS)[C@H]2S1(=O)=O`, the Activity [9] was “Susceptible”, the MIC [31] was 8 µg/mL and the MIC [25] was 64 µg/mL. It also gave an MIC [32] of over 128 µg/mL, an MIC [33] of 64 µg/mL and an MIC [10] of 8 µg/mL. For the same molecule, the MIC [34] was over 128 µg/mL, the Activity [35] was “Resistant” and the Activity [11] was “Resistant”. The MIC [26] was over 128 µg/mL, the MIC [36] was 8 µg/mL and the MIC [27] was over 128 µg/mL. For the same molecule, the MIC [12] was 2 µg/mL, the Activity [37] was “Susceptible” and the Activity [38] was “Susceptible”. For the same molecule, the pIC50 [14] was 5.85, the Activity [39] was “Susceptible” and the MIC [40] was 128 µg/mL. For the same molecule, the MIC [15] was 0.25 µg/mL (≈ 0.895 µM), the Activity [41] was “Susceptible” and the Activity [28] was “Resistant”. The MIC [42] was over 128 µg/mL, the Activity [43] was “Susceptible” and the Activity [16] was “Resistant”. The Activity [30] was “Resistant”, the Activity [44] was “Susceptible” and the pIC50 [17] was 7.00. For the same molecule, the MIC [45] was 8 µg/mL and the MIC [46] was 64 µg/mL.
